What was measured:
Assay type in all cases: functional
Rattus norvegicus [1] = assay: Antiinflammatory activity in Sprague-Dawley rat assessed as protection against carrageenan-induced paw edema at 20 mg/kg, po administered 1 hr before carrageenan challenge measured after 1 hr
Method in brief: (§1)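 Female Sprague–Dawley rats, fasted 18 h, 6 per group. Given 20 mg/kg orally as an aqueous suspension in distilled water, 1 h before 0.1 mL of 1% w/v carrageenan injected subcutaneously into the left hind footpad. Paw volume was read by mercury plethysmometer before injection and hourly for 4 h. Inhibition % = (Ec − Et)/Ec from edema rates; mean ± S.E, n = 6.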

Rattus norvegicus [2] = assay: Antiinflammatory activity in Sprague-Dawley rat assessed as protection against carrageenan-induced paw edema at 20 mg/kg, po administered 1 hr before carrageenan challenge measured after 2 hrs; method in brief: as §1
Rattus norvegicus [3] = assay: Antiinflammatory activity in Sprague-Dawley rat assessed as protection against carrageenan-induced paw edema at 20 mg/kg, po administered 1 hr before carrageenan challenge measured after 3 hrs; method in brief: as §1
Mus musculus [4] = assay: Analgesic activity in Swiss mouse at 20 mg/kg, po assessed as reaction time after 30 mins by hot plate method
Method in brief: (§2)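 Swiss mice (25–30 g, both sexes), 6 per group, given an oral aqueous suspension at 20 mg/kg. Reaction time on a hot plate was taken as the interval to hind-paw licking or jumping, with a 60 s cut-off. It was measured before dosing (0 min) and at 15, 30, 60 and 90 min after treatment. Mean of six animals.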

Mus musculus [5] = assay: Analgesic activity in Swiss mouse at 20 mg/kg, po assessed as reaction time after 60 mins by hot plate method; method in brief: as §2
Mus musculus [6] = assay: Analgesic activity in Swiss mouse at 20 mg/kg, po assessed as reaction time after 90 mins by hot plate method; method in brief: as §2
Mus musculus [7] = assay: Analgesic activity in Swiss albino mouse assessed as protection against acetic acid-induced writhing at 20 mg/kg, po after 30 mins
Method in brief: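 Swiss mice (25–30 g, both sexes), fasted 16 h, 6 per group. Dosed orally at 20 mg/kg as an aqueous suspension; controls got distilled water. After 30 min, 0.7% aqueous acetic acid was given at 10 mL/kg. Writhes were counted for 20 min. % protection = (control mean − treated mean)/control mean × 100.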

Mus musculus [8] = assay: Analgesic activity in Swiss albino mouse assessed as protection against acetic acid-induced writhing at 20 mg/kg, po after 1 hr
Mus musculus [9] = assay: Analgesic activity in Swiss albino mouse assessed as protection against acetic acid-induced writhing at 20 mg/kg, po after 2 hrs
Mus musculus [10] = assay: Analgesic activity in Swiss albino mouse assessed as protection against acetic acid-induced writhing at 20 mg/kg, po after 3 hrs

| Compound | Activity (Rattus norvegicus [1]) [%] | Activity (Rattus norvegicus [2]) [%] | Activity (Rattus norvegicus [3]) [%] | Time (Mus musculus [4]) [s] | Time (Mus musculus [5]) [s] | Time (Mus musculus [6]) [s] | Activity (Mus musculus [7]) [%] | Activity (Mus musculus [8]) [%] | Activity (Mus musculus [9]) [%] | Activity (Mus musculus [10]) [%] |
| --- | --- | --- | --- | --- | --- | --- | --- | --- | --- | --- |
| O=c1cc(/N=C/c2ccncc2)nc2sc3nc4ccccc4nc3n12 | 51.1 | 54.2 | 33.4 | 9.66 | 9.82 | 10.4 | 60.2 | 64.1 | 68.2 | 51.1 |
| Nc1cc(=O)[nH]c(Sc2nc3ccccc3nc2Cl)n1 | 58.8 | 58.3 | 41.3 | 8.42 | 9.41 | 10.7 | 68 | 73 | 75.4 | 57.2 |
| Nc1cc(=O)n2c(n1)sc1nc3ccccc3nc12 | 55.3 | 61 | 41.2 | 8.42 | 9.41 | 10.7 | 60.4 | 68 | 73.3 | 46.3 |
| O=c1c2cc3ccccc3nc2nc2sc3nc4ccccc4nc3n12 | 45.3 | 47.6 | 37.6 | 8.84 | 10.6 | 10.9 | 40.4 | 46 | 47.8 | 35.2 |
| O=c1c2cc3c(nc2nc2sc4nc5ccccc5nc4n12)CCCC3 | 38.8 | 41.3 | 24.3 | 8.4 | 10.4 | 10.7 | 42.2 | 45 | 45.1 | 34.7 |
| O=c1c2ccccc2[nH]c2nc3sc4nc5ccccc5nc4n3c(=O)c12 | 40.2 | 41.5 | 30.1 | 8.16 | 9.78 | 10.1 | 42.5 | 49 | 53.1 | 38.4 |
| O=c1c2ccc(Cl)cc2[nH]c2nc3sc4nc5ccccc5nc4n3c(=O)c12 | 43.1 | 48 | 31.5 | 7.07 | 9.5 | 12.7 | 40.5 | 51 | 47.3 | 38.3 |
| Cc1nn(-c2ccccc2)c2nc3nc4sc5nc6ccccc6nc5n4c(=O)c3cc12 | 48.6 | 56.1 | 33.8 | 7.55 | 8.6 | 12 | 45.7 | 52 | 58.3 | 35.5 |
| Cc1cc(C)c2c(N)c3c(=O)n4c(nc3nc2n1)sc1nc2ccccc2nc14 | 58.5 | 60.4 | 45.5 | 10.1 | 10.7 | 7.62 | 72.2 | 75 | 76.2 | 60.3 |
| O=c1c2c(-c3ccccc3)c3c(nc2nc2sc4nc5ccccc5nc4n12)/C(=C\c1ccccc1)CCC3 | 41.3 | 43.8 | 31.9 | 7.51 | 8.86 | 10.4 | 42.4 | 47 | 50.3 | 38.6 |
| O=c1c2c(-c3ccc(Cl)cc3)c3c(nc2nc2sc4nc5ccccc5nc4n12)/C(=C\c1ccc(Cl)cc1)CCC3 | 45.7 | 43.2 | 38.2 | 8.61 | 9.06 | 9.22 | 45 | 53 | 55.6 | 36.3 |
| COc1ccc(/C=C2/CCCc3c2nc2nc4sc5nc6ccccc6nc5n4c(=O)c2c3-c2ccc(OC)cc2)cc1 | 48 | 52.2 | 40.1 | 8.67 | 9.82 | 10.4 | 51.4 | 53 | 56.5 | 38.6 |
| O=C([O-])Cc1ccccc1Nc1c(Cl)cccc1Cl.[Na+] [DICLOFENAC SODIUM] | 52.4 | 60.3 | 42 | 10 | 11.4 | 13.2 | 46 | 55.2 | 62 | 39 |

— ChEMBL document CHEMBL1157859, “Synthesis of some new pyrimido[2',1':2,3]thiazolo[4,5-b]quinoxaline derivatives as anti-inflammatory and analgesic agents” (2010)
